# Compound activity deposited in PubChem by several laboratories.
# A selection: hits, their analogues and other compounds. The true share with any hit is near 3.7%.
# bCat nuc transl: modulators of beta-catenin nuclear translocation | HeLa beta-catenin nuclear translocation, immunofluorescence imaging | nuclear translocation activity, % at 5 µM | 190,000 tested, 0.3% active | AID 1665;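 active means nuclear translocation activity above 50% at 5 µM, with a well cell count of 50 or more; inconclusive means wells under 50 cells across six images, flagged as toxic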;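 further: per-cell ratio of nuclear to cytoplasmic median beta-catenin stain intensity; plate controls were DMSO negative control for no effect and GSK-3 inhibitor IX positive control for full effect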
#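 Signal – beta-catenin immunofluorescence imaging with DAPI · Test system – human HeLa cell line · Dosing – 5 µM primary single dose, 0.1% DMSO, 0.02–20 µM confirmation series · Measure – % activation, nuclear-to-cytoplasmic median beta-catenin signal ratio per cell · Incubation – 24 h compound exposure at 37°C, 5% CO2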
# MT stabilizer: microtubule stabilizers in HeLa cells | HeLa tubulin immunostaining HCS, 24 h; share of cells brighter than vehicle mean+2SD | % tubulin-high responders, % at 10 µM | 200,000 tested, 0.83% active | AID 2205;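 active means plate Z-score above 3 for both tubulin-high and condensed-nucleus cell shares, with cell loss under 80%, at 10 µM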;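 further: anti alpha tubulin signal scored within the nucleus-defined area of each cell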
# Cl transport mod: modulators of human KCC2 chloride dependent transport. Q9H2X9. KCC2 cells, thallium flux FluoZin-2 fluorescence. B-score of Tl+ flux slope (higher = more flux/activation; lower = inhibition) at 10 µM. 190,000 tested, 2.2% active. AID 1456;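 active means thallium flux slope and its plate-corrected score both differing from the plate sample mean at a set confidence after two filtering rounds, in either direction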;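 further: slope of fluorescence scaled to starting intensity during 10 to 20 s after thallium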
# ROMK mod: modulates human ROMK potassium channel activity | P48048 | Tet-inducible ROMK, thallium flux fluorescence; actives lie on both sides | B-score at 10 µM | 130,000 tested, 2% active | AID 1918;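 active means signal ratio slope over the read window, or its plate-corrected B-score, at least 3 SD from the plate mean, either direction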;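 further: B-score of the F/F0 ratio slope over 7 to 12 s after thallium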
# Redox H2O2 prof: compounds producing H2O2 with reducing agent – biochemical, NIH compound library profiling, artefact control for MLSCN library redox annotation, primary screen | DTT-dependent redox cycling H2O2, phenol red/HRP absorbance; 100% = 100 µM peroxide control, 0% = buffer | activation, % at 10 µM | 200,000 tested, 0.03% active | AID 878;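 active means activation of at least 50% relative to the plate's high and low controls in the primary single-dose screen; inactive means activation below 50%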;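 further: compound incubated with DTT at 0.8 mM final as the reducing agent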
# KCC2 sec1: confirmation of human KCC2 transport modulators; HEK293-KCC2, thallium flux, FluoZin2 fluorescence; hits give high values; shares compounds with Cl transport mod; normalised thallium flux (F/F0 slope) at 10 µM; AID 1713; 3,700 tested, 15% active;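 active means thallium flux slope above the same plate's solvent-only control mean plus 3 SD; inconclusive means the two replicate wells disagree; inactive means no significant difference from solvent-only control wells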
# KCC2 bumet counter: bumetanide-insensitive thallium flux in KCC2 cells with ouabain, counter-screen | shares compounds with Cl transport mod | HEK293-KCC2 + bumetanide/ouabain, thallium flux FluoZin2; hits give high values | normalized thallium flux at 10 µM | 3,700 tested, 49% active | AID 1714;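 active means thallium entry rate above the same plate's blocked-transporter control wells by more than 3 SD; inconclusive means the two repeat wells disagree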;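 further: raw slope of fluorescence over initial fluorescence between 10 and 20 s after thallium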
# KCC2 sec2: KCC2 (human) modulation, second secondary assay; 3,700 tested, 23% active; HEK293-KCC2, thallium flux FluoZin2 fluorescence; actives lie on both sides; F/F0 rise rate, 10–20 s post-thallium; normalized thallium flux at 10 µM; AID 1715; shares compounds with Cl transport mod;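 active means thallium flux slope more than 3 SD above or below the plate's solvent-only control mean, mostly below; inconclusive means the two repeat wells disagreed; inactive means no significant shift from solvent-only controls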;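 further: raw slope with 0.1% DMSO as baseline and bumetanide as block control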
# HEK counter1: acts in parental HEK cells, KCC2 counter-screen. shares compounds with Cl transport mod. 3,700 tested, 46% active. thallium flux rate (normalised fluorescence) at 10 µM. HEK293 parental cells, thallium flux FluoZin2, ouabain; baseline-ratio fluorescence slope, 10–20 s after thallium;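 active means thallium flux rate significantly above the same plate's solvent-only control wells, beyond their mean plus 3 SD; inconclusive means the two replicate wells gave conflicting results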
# KCC2 ouabain: confirmation of human KCC2 modulators with ouabain | AID 1717 | HEK293-KCC2, thallium flux FluoZin2 fluorescence; bidirectional: low = inhibitor, high = activator | 3,700 tested, 48% active | raw Tl+ flux slope (below DMSO = inhibition, above = activation) at 10 µM | shares compounds with Cl transport mod;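 active means thallium flux slope beyond 3 SD from same-plate DMSO control mean in most replicates, usually higher, sometimes lower; inconclusive means repeat tests gave conflicting results; inactive means no significant difference from controls in most replicates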;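 further: slope of initial-normalized fluorescence between seconds 10 and 20 after thallium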
# HEK293 Tl flux2: parental HEK flux effect, counter-screen 2 | shares compounds with Cl transport mod | HEK293 parental, thallium flux FluoZin-2 fluorescence slope | thallium flux slope at 10 µM | 3,700 tested, 33% active | AID 1718;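 active means thallium flux slope above the same plate's solvent-control mean plus 3 SD in both duplicate wells; inconclusive means duplicate wells that disagreed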;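 further: run without ouabain in cells lacking the KCC2 cotransporter; slope of fluorescence scaled to its starting value between 10 and 20 s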
# Starred values were filed as active, the others as inactive; i = inactive; ? = inconclusive; / = no result given.
SMILES,bCat nuc transl,MT stabilizer,Cl transport mod,ROMK mod,Redox H2O2 prof,KCC2 sec1,KCC2 bumet counter,KCC2 sec2,HEK counter1,KCC2 ouabain,HEK293 Tl flux2
CC(C)CNC(=O)c1cnn2c(C(F)(F)F)cc(C(F)(F)F)nc12,0,/,/,/,/,/,/,/,/,/,/
O=C(COC(=O)/C=C/c1ccc(Br)o1)NCCCN1CCCC1=O,2,3,-0.32,0.51,0,/,/,/,/,/,/
S=c1[nH]nc(CCc2ccc(Cl)cc2)o1,-1,5,-7.8*,/,-1,0.01,0.007,0.023*,0.0074,0.04*,0.01
COc1ccccc1N1CCN(c2nc3ccccn3c(=O)c2C=O)CC1,-1,2,-0.3,/,1,/,/,/,/,/,/
Cc1ccc(Nc2c([N+](=O)[O-])c(=O)oc3ccccc23)cc1C,7,2,-2.8*,0.13,0,0.018,0.0042,0.03,?,0.014,0.009
O=C1CC(O)(C(F)(F)F)Oc2c1ccc1ccccc21 (configuration not stated),2,8,46*,/,1,0.0088,0.077*,0.065*,0.059*,0.067*,0.061*
COc1ccccc1-c1nnc2sc(COc3ccccc3)nn12,-5,3,-3.4,-1.8,0,0.0049,?,0.024*,0.0064*,0.015*,?
O=S(=O)(Nn1c(O)c(C=C2N=c3ccccc3=N2)sc1=S)c1ccccc1,1,/,-1.7,-0.34,/,/,/,/,/,/,/
CCCCc1n[nH]c(=S)n1Cc1ccc(Cl)cc1,0,3,4.2*,-0.49,0,0.0088,0.017*,0.034,0.0094*,0.022,0.011
CS(=O)(=O)N(Cc1ccccc1)c1ccccc1C(=O)N1CCN(c2ccccc2)CC1,0,2,/,-1.1,0,/,/,/,/,/,/
C=CCn1c(-c2ccco2)n[nH]c1=S,-1,10,/,0.25,-1,0.0091,0.0066,0.036,0.0085,0.019,0.011
Cc1ccc(C(=O)NC(=S)NCc2ccco2)cc1,2,4,19*,0.42,0,0.014*,0.022*,0.035,0.027*,0.029*,0.016*
O=C(Nc1ccccc1)O/N=C/c1ccccc1Cl,/,2,-5.7*,-0.094,0,0.0076,0.0057,0.032,0.0072,0.02,0.011
CC(/C=N/n1c(-c2cc(C)[nH]n2)n[nH]c1=S)=C\c1ccco1,0,/,-0.68,/,/,/,/,/,/,/,/
CCOc1ccc(C2CC(=O)NC3=C2C(=O)CCC3)cc1 (configuration not stated),-2,3,/,1.1,2,/,/,/,/,/,/
COc1ccc(-c2coc3cc(O)cc(O)c3c2=O)cc1,/,2,-5.2,/,0,?,0.0062,0.028,0.0069,0.016*,?
COCCOC(=O)c1c(NC(=O)CN2CCOCC2)sc(C(N)=O)c1C,-3,5,-0.48,/,0,/,/,/,/,/,/
O=C(NCc1cccnc1)c1ccc(COc2ccccc2Cl)o1,1,3,-2,1.8,0,/,/,/,/,/,/
O=C(CSc1ncnc2c1oc1ccccc12)NC1CCCCC1,-6,4,-3.8*,/,-1,0.0095,0.0057,?,0.0067,0.02*,0.011
COc1ccc(-c2cc(CNC(=O)CN(C)Cc3ccccc3)on2)cc1,-3,1,/,/,2,0.0058,0.0049,0.024*,0.0068,0.013*,0.0094
Cc1ccc(C(c2c(C)n(C)n(-c3ccccc3)c2=O)c2c(C)n(C)n(-c3ccccc3)c2=O)s1,2,5,-0.55,-0.26,0,/,/,/,/,/,/
O=C(N/N=C/c1ccc(-c2ccccc2)o1)c1ccccc1O,-3,/,80*,/,/,0.025*,0.092*,0.032,0.035*,0.052*,0.013*
CC(=O)Nc1ccc(S(C)(=O)=O)c(C)c1,0,1,-0.18,-0.39,0,/,/,/,/,/,/
S=c1nc[nH]c2c1sc1nc(N3CCOCC3)c3c(c12)CCCC3,0,5,67*,0.72,5,0.0094*,0.089*,0.069*,0.082*,0.074*,0.062*
O=C(N/N=C/c1ccc2c(c1)OCO2)c1ccc2ccccc2n1,2,4,4.9*,1.4,-2,0.017,0.018*,0.032,0.012*,0.02*,0.016*
SMILES,bCat nuc transl,MT stabilizer,Cl transport mod,ROMK mod,Redox H2O2 prof,KCC2 sec1,KCC2 bumet counter,KCC2 sec2,HEK counter1,KCC2 ouabain,HEK293 Tl flux2
N#Cc1c(-c2ccc(C(F)(F)F)cc2)cc(-c2ccccc2)[nH]c1=S,2,3,5*,/,1,0.02*,0.022*,0.04,?,0.029*,0.024*
Cc1ccc(C(=O)CSc2nnc(-c3ccco3)n2C)cc1,0,5,-4.7*,-0.0075,1,0.0058*,0.0059,0.031,0.0075,0.015*,0.01
Cc1c(Nc2ccc(C=O)cc2)c(=O)n(-c2ccccc2)n1C,0,3,1.2,/,0,/,/,/,/,/,/
O=C(CCCn1c(=S)[nH]c2cc3c(cc2c1=O)OCO3)N1CCN(c2ccccc2)CC1,-2,1,-1.8,/,-7,/,/,/,/,/,/
O=C1c2ccccc2-c2cccc(NS(=O)(=O)c3ccc(C(F)(F)F)cc3)c21,0,1,/,/,2,?,0.076*,?,0.023*,0.039*,0.016*
CCn1c(O)c(N=NC(=O)CNC(=O)c2ccco2)c2ccccc21,-1,2,0.13,/,0,/,/,/,/,/,/
O=C(Cc1ccc(Cl)cc1)c1c[nH]c(C(=O)NCCCn2ccnc2)c1,0,2,-0.025,-1.2,0,/,/,/,/,/,/
CCCCC(NC(C)=O)c1nc2ccccc2n1CCCC (configuration not stated),-1,4,6*,/,-2,0.0056,0.0041,0.029,?,0.019,0.0098
CC(C)c1cccc(C(C)C)c1NC(=O)COC(=O)C1=COCCO1,1,4,-0.47,0.14,-2,/,/,/,/,/,/
CCOC(=O)/C(=C/C1=CC(=C/N(C)C)/C(=O)O1)C(C)=O,-3,/,i,/,/,/,/,/,/,/,/
COC(=O)c1cc(CN2CCN(c3ccccc3C)CC2)ccc1O,2,2,/,-0.35,0,/,/,/,/,/,/
CC(C)c1cc(-c2n[nH]c(=S)n2Cc2ccccc2)cs1,/,4,/,/,2,/,/,/,/,/,/
CC/C(=N\NC(=O)c1ccc(-c2ccccc2)cc1)C12CC3CC(CC(C3)C1)C2,-2,1,-1.4,-0.51,1,/,/,/,/,/,/
CCOc1ccc(CC(=N)C2=C(O)CC(C)(C)CC2=O)cc1OCC,0,3,-4.3*,1.1,0,0.0075,0.0053,0.031,0.0064,0.02,?
